Assays:
[1] = test system: Mus musculus; experiment: Trypanocidal Activity at I.C.E. value 0.93 when administered subcutaneously.; format: functional
In short: (§1)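 Mice, in groups of five per dose, were given a standard inoculum of blood-stage T. rhodesiense that is lethal to all untreated controls, then dosed subcutaneously. Usually 11 dose levels were used (2^n × 0.42 mg/kg).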

[2] = test system: Trypanosoma brucei rhodesiense; experiment: In Vitro measurement of inhibition of thymidine uptake in cell culture of Trypanosoma rhodesiense; format: functional; conditions: read-out: ID50 (the source's name)
In short: (§2)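 Parasites harvested from infected rats and incubated 3 h across a drug concentration series, usually 0.1–100 µg/mL. Incorporation of radiolabeled thymidine measured. ID50 is the concentration (µg/mL) producing 50% inhibition.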

[3] = test system: Mus musculus; experiment: Trypanocidal Activity at I.C.E. value 0.60 when administered perorally.; format: functional
[4] = test system: Mus musculus; experiment: Trypanocidal Activity at I.C.E. value 0.52 when administered subcutaneously.; format: functional
In short: (§3)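 Blood-stage T. rhodesiense infection came from a standard inoculum lethal to all untreated mice. Drug was given by subcutaneous injection to groups of five mice. Survival beyond 30 days counted as cure. […] Sub-curative doses scored 0, and data were normalized at each dose.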

[5] = test system: Trypanosoma brucei rhodesiense; experiment: In Vitro measurement of inhibition of leucine uptake in cell culture of Trypanosoma rhodesiense; format: functional; conditions: read-out: ID50 (the source's name)
In short: (§4)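 Trypanosomes harvested from infected rats, cultured 3 h with several concentrations of drug, usually 0.1–100 µg/mL. Radiolabeled L-leucine uptake measured. ID50 is the concentration in µg/mL giving 50% inhibition of incorporation.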

[6] = test system: Mus musculus; experiment: Curative activity of the Compound after Subcutaneous administration at a dose of 0.42 mg/kg and I.C.E. value of 0.82; 8/10; format: functional
[7] = test system: Mus musculus; experiment: Curative activity of the Compound after oral administration at a dose of 1.67 mg/kg and I.C.E. value of 0.60; format: functional
[8] = test system: Mus musculus; experiment: Curative activity of the Compound after oral administration at a dose of 0.42 mg/kg and I.C.E. value of 0.60; format: functional
[9] = test system: Mus musculus; experiment: Fraction of mice that were cured after subcutaneous administration at a dose of 106 mg/kg and I.C.E. value of 0.82; format: functional
[10] = test system: Mus musculus; experiment: Fraction of mice that were cured after subcutaneous administration at a dose of 0.42 mg/kg and I.C.E. value of 0.82; format: functional
[11] = test system: Mus musculus; experiment: Fraction of mice that were cured after oral administration at a dose of 424 mg/kg and I.C.E. value of 0.56; format: functional
[12] = test system: Mus musculus; experiment: Curative activity of the Compound after Subcutaneous administration at a dose of 53 mg/kg and I.C.E. value of 0.82; 9/10; format: functional
[13] = test system: Mus musculus; experiment: Curative activity of the Compound after Subcutaneous administration at a dose of 424 mg/kg ( T-Toxic)and I.C.E. value of 0.82; 4/20 and 16 toxic; format: ADME, organism-based; design: dose 424 mg/kg, route subcutaneous; conditions: in vivo, sc
[14] = test system: Mus musculus; experiment: Curative activity of the Compound after Subcutaneous administration at a dose of 106 mg/kg ( T-Toxic) and I.C.E. value of 0.82; 16/20 and 1 toxic; format: ADME, organism-based; design: dose 106 mg/kg, route subcutaneous; conditions: in vivo, sc
[15] = test system: Mus musculus; experiment: Fraction of mice that were cured after subcutaneous administration at a dose of 13 mg/kg and I.C.E. value of 0.82; format: functional
[16] = test system: Mus musculus; experiment: Fraction of mice that were cured after oral administration at a dose of 212 mg/kg and I.C.E. value of 0.56; format: functional
[17] = test system: Mus musculus; experiment: Curative activity of the Compound after oral administration at a dose of 212 mg/kg and I.C.E. value of 0.60; 5/5; format: functional
[18] = test system: Mus musculus; experiment: Fraction of mice that were cured after oral administration at a dose of 106 mg/kg and I.C.E. value of 0.56; format: functional
[19] = test system: Mus musculus; experiment: Fraction of mice that were cured after subcutaneous administration at a dose of 212 mg/kg and I.C.E. value of 0.82; format: functional
[20] = test system: Mus musculus; experiment: Fraction of mice that were cured after oral administration at a dose of 53 mg/kg and I.C.E. value of 0.56; format: functional
[21] = test system: Mus musculus; experiment: Fraction of mice that were cured after oral administration at a dose of 3.3 mg/kg and I.C.E. value of 0.56; format: functional
[22] = test system: Mus musculus; experiment: Fraction of mice that were cured after subcutaneous administration at a dose of 1.67 mg/kg and I.C.E. value of 0.82; format: functional
[23] = test system: Trypanosoma brucei rhodesiense; experiment: In Vitro measurement of inhibition of Leucine uptake in cell culture of Trypanosoma rhodesiense.; format: functional; conditions: read-out: ID50 (the source's name); in short: as §4
[24] = test system: Mus musculus; experiment: Curative activity of the Compound after Subcutaneous administration at a dose of 0.83 mg/kg and I.C.E. value of 0.82;20/20; format: functional
[25] = test system: Mus musculus; experiment: Curative activity of the Compound after Subcutaneous administration at a dose of 26 mg/kg and I.C.E. value of 0.82; […]; format: functional
[26] = test system: Mus musculus; experiment: Fraction of mice that were cured after subcutaneous administration at a dose of 53 mg/kg and I.C.E. value of 0.82; format: functional
[27] = test system: Mus musculus; experiment: Curative activity of the Compound after Subcutaneous administration at a dose of 3.3 mg/kg and I.C.E. value of 0.82; 10/10; format: functional
[28] = test system: Mus musculus; experiment: Curative activity of the Compound after Subcutaneous administration at a dose of 53 mg/kg and I.C.E. value of 0.82; […]; format: functional
[29] = test system: Mus musculus; experiment: Curative activity of the Compound after oral administration at a dose of 3.3 mg/kg and I.C.E. value of 0.60;1/5; format: functional
[30] = test system: Mus musculus; experiment: Curative activity of the Compound after oral administration at a dose of 26 mg/kg and I.C.E. value of 0.60; 15/15; format: functional
[31] = test system: Mus musculus; experiment: Curative activity of the Compound after oral administration at a dose of 53 mg/kg and I.C.E. value of 0.60; 5/5; format: functional
[32] = test system: Mus musculus; experiment: Fraction of mice that were cured after oral administration at a dose of 26 mg/kg and I.C.E. value of 0.56; format: functional
[33] = test system: Mus musculus; experiment: Fraction of mice that were cured after oral administration at a dose of 1.67 mg/kg and I.C.E. value of 0.56; format: functional
[34] = test system: Mus musculus; experiment: Fraction of mice that were cured after oral administration at a dose of 0.83 mg/kg and I.C.E. value of 0.56; format: functional
[35] = test system: Mus musculus; experiment: Curative activity of the Compound after oral administration at a dose of 424 mg/kg and I.C.E. value of 0.60; 10/10; format: functional
[36] = test system: Mus musculus; experiment: Fraction of mice that were cured after subcutaneous administration at a dose of 424 mg/kg and I.C.E. value of 0.82; format: functional
[37] = test system: Mus musculus; experiment: Curative activity of the Compound after Subcutaneous administration at a dose of 212 mg/kg ( T-Toxic) and I.C.E. value of 0.82; 5/10 and 5 toxic; format: ADME, organism-based; design: dose 212 mg/kg, route subcutaneous; conditions: in vivo, sc
[38] = test system: Mus musculus; experiment: Fraction of mice that were cured after subcutaneous administration at a dose of 3.3 mg/kg and I.C.E. value of 0.82; format: functional
[39] = test system: Trypanosoma brucei rhodesiense; experiment: In Vitro measurement of inhibition of thymidine uptake in cell culture of Trypanosoma rhodesiense.; format: functional; conditions: read-out: ID50 (the source's name); in short: as §2
[40] = test system: Mus musculus; experiment: Fraction of mice that were cured after subcutaneous administration at a dose of 0.83 mg/kg and I.C.E. value of 0.82; format: functional
[41] = test system: Mus musculus; experiment: Trypanocidal Activity at I.C.E. value 0.56 when administered perorally.; format: functional
[42] = test system: Mus musculus; experiment: Curative activity of the Compound after oral administration at a dose of 6.6 mg/kg and I.C.E. value of 0.60; 2/5; format: functional
[43] = test system: Mus musculus; experiment: Curative activity of the Compound after oral administration at a dose of 13 mg/kg and I.C.E. value of 0.60; 10/10; format: functional
[44] = test system: Mus musculus; experiment: Fraction of mice that were cured after subcutaneous administration at a dose of 6.6 mg/kg and I.C.E. value of 0.82; format: functional
[45] = test system: Mus musculus; experiment: Fraction of mice that were cured after oral administration at a dose of 0.42 mg/kg and I.C.E. value of 0.56; format: functional
[46] = test system: Mus musculus; experiment: Curative activity of the Compound after oral administration at a dose of 106 mg/kg and I.C.E. value of 0.60; 10/10; format: functional
[47] = test system: Mus musculus; experiment: Curative activity of the Compound after Subcutaneous administration at a dose of 1.67 mg/kg and I.C.E. value of 0.82; 19/20; format: functional
[48] = test system: Mus musculus; experiment: Fraction of mice that were cured after subcutaneous administration at a dose of 26 mg/kg and I.C.E. value of 0.82; format: functional
[49] = test system: Mus musculus; experiment: Fraction of mice that were cured after oral administration at a dose of 13 mg/kg and I.C.E. value of 0.56; format: functional
[50] = test system: Mus musculus; experiment: Curative activity of the Compound after oral administration at a dose of 0.83 mg/kg and I.C.E. value of 0.60; format: functional
[51] = test system: Mus musculus; experiment: Fraction of mice that were cured after oral administration at a dose of 6.6 mg/kg and I.C.E. value of 0.56; format: functional
[52] = test system: Mus musculus; experiment: Trypanocidal Activity at I.C.E. value 0.82 when administered subcutaneously.; format: functional; in short: as §1
[53] = test system: Mus musculus; experiment: Trypanocidal Activity at I.C.E. value 0.38 when administered subcutaneously.; format: functional; in short: as §3
[54] = test system: Trypanosoma brucei rhodesiense; experiment: In Vitro measurement of inhibition of Thymidine uptake in cell culture of Trypanosoma rhodesiense.; format: functional; conditions: read-out: ID50 (the source's name)

CCSc1ccc2n(c1)cc(-c1ccc(/C=N/NC(=N)N)cc1)[n+]2C.Cc1ccc(S(=O)(=O)O)cc1.Cc1ccc(S(=O)(=O)[O-])cc1
CD50 [1]: 0.1 mg/kg

CNC(=N)N/N=C/c1ccc(-c2cn3ccsc3[n+]2C)cc1.I.[I-]
IC50 [2]: 1.5 µg/mL | CD50 [3]: 6.6 mg/kg | CD50 [4]: 0.4 mg/kg | IC50 [5]: 1.2 µg/mL

Cc1ccc(S(=O)(=O)O)cc1.Cc1ccc(S(=O)(=O)[O-])cc1.Cc1ccc2n(c1)cc(-c1ccc(/C=N/NC(=N)N)cc1)[n+]2C
Survivors [6]: 8 | Survivors [7]: 0 | Survivors [8]: 0 | Fraction cured [9]: 0.8 | Fraction cured [10]: 0.8 | Fraction cured [11]: 1 | Survivors [12]: 9 | Survivors [13]: 4 | Survivors [14]: 16 | Fraction cured [15]: 1 | Fraction cured [16]: 1 | Survivors [17]: 5 | Fraction cured [18]: 1 | Fraction cured [19]: 0.5 | Fraction cured [20]: 1 | Fraction cured [21]: 0.2 | Fraction cured [22]: 0.95 | IC50 [23]: 0.5 µg/mL | Survivors [24]: 20 | Survivors [25]: 29 | Fraction cured [26]: 0.9 | Survivors [27]: 10 | Survivors [28]: 9 | Survivors [29]: 1 | Survivors [30]: 15 | Survivors [31]: 5 | Fraction cured [32]: 1 | Fraction cured [33]: 0 | Fraction cured [34]: 0 | Survivors [35]: 10 | Fraction cured [36]: 0.2 | Survivors [37]: 5 | Fraction cured [38]: 1 | IC50 [39]: 0.4 µg/mL | Fraction cured [40]: 1 | CD50 [41]: 6.6 mg/kg | Survivors [42]: 2 | Survivors [43]: 10 | Fraction cured [44]: 1 | Fraction cured [45]: 0 | Survivors [46]: 10 | Survivors [47]: 19 | Fraction cured [48]: 0.97 | Fraction cured [49]: 1 | Survivors [50]: 0 | Fraction cured [51]: 0.4 | CD50 [52]: 0.2 mg/kg

Br.CSC(=N)N/N=C/c1ccc(-c2cn3cc(C)ccc3[n+]2C)cc1.[Br-]
CD50 [53]: 26 mg/kg | IC50 [23]: > 10 µg/mL | IC50 [54]: 4 µg/mL

From ChEMBL document CHEMBL1124947, “Cationic antiprotozoal drugs. Trypanocidal activity of 2-(4'-formylphenyl)imidazo[1,2-a]pyridinium guanylhydrazones and related derivatives of quaternary heteroaromatic compounds” (J Med Chem, 1990)
